Experimental data gathered from unrelated publications.
Compare with care: the assays were run in different laboratories.
Effect on: cell growth or viability

Structure (SMILES)	cell line	technique	tested at	time	endpoint	result
CCOC(=O)C1=C(CN2CCC[C@@H]2C(=O)Nc2cccc(B(O)O)c2)NC(c2nccs2)=N[C@H]1c1ccc(F)cc1Br	HePAD38	CCK-8		6 days	CC50	18.4 µM
CC(C)(C)CNc1nc(-c2cccs2)nc(Cl)c1-c1c(F)cc(C#N)cc1F	HEK293	resazurin		48 h	CC50	> 50 µM
Nc1ccn([C@@H]2O[C@H](CO)[C@@H](O)C2(F)F)c(=O)n1	HEK293	MTT	0.625 µg/mL	24 h	viability	83.8%
CCOC(=O)c1cnc2c([N+](=O)[O-])cc(C(F)(F)F)cc2c1NCc1ccc(C(F)(F)F)cc1	HEK293	resazurin		72 h	CC50	~9 µM
NC(=S)NN=Cc1ccc(OC(=O)CN2C(=O)CSC2=O)c(Cl)c1	HEK293	MTT	50 µg/mL	24 h	viability	> 70%
CC(C)[C@@H](C)Nc1nc(-c2cccs2)nc(Cl)c1-c1c(F)cc([N+](=O)[O-])cc1F	HEK293	resazurin		48 h	CC50	20.2 µM
CCOC(=O)C1=C(CN2CCC[C@@H]2C(=O)Nc2ccc(B(O)O)cc2)NC(c2nccs2)=N[C@H]1c1ccc(F)cc1Br	HePAD38	CCK-8		6 days	CC50	26.5 µM
C#Cc1cc(F)c(-c2c(Cl)nc(-c3cccs3)nc2NCC2(C)N=N2)c(F)c1	HEK293	resazurin		48 h	CC50	> 20 µM
Cc1ccc(S(=O)(=O)NNc2ccc([N+](=O)[O-])cc2[N+](=O)[O-])cc1	HEK293	MTT	62.5 µg/mL		viability	82.7%
CCOc1cc(C=NNC(N)=S)ccc1OC(=O)CN1C(=O)CSC1=O	HEK293	MTT	40 µg/mL	24 h	viability	> 70%
